In ChEMBL document CHEMBL1667802, “1H-imidazo[4,5-c]pyridine-4-carbonitrile as cathepsin S inhibitors: separation of desired cellular activity from undesired tissue accumulation through optimization of basic nitrogen pka” (Bioorg Med Chem Lett, 2011):

Tested on: not listed separately
Experiment: Ratio of drug level in spleen to plasma in C57BI/6 mouse at 30 mg/kg, po after 4 hrs
Type: ADME, organism-based
Set-up: dose 30 mg/kg, route oral
Settings: not given
Summary of the method: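 Male or female unspecified 18–25 g C57Bl/6 mice received the HCl salt at 30 mg/kg by oral gavage in 0.5% gelatin, 5% mannitol in water. Blood and spleen were collected after dosing and total compound levels measured. The spleen/plasma ratio was taken from total spleen and total plasma concentrations (nM).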
With `CN(C)CCCOc1ccc(-c2cc3c(ncn3C)c(C#N)n2)cc1C(F)(F)F` the Kp at 4 h was 26.

Tested on: Liver microsomes
Experiment: Stability in Sprague-Dawley rat liver microsome
Type: ADME
Settings: not given
In the case of `Cn1cnc2c(C#N)nc(-c3ccc(OCCC4CCNCC4)c(C(F)(F)F)c3)cc21`, the Stability is reported as “Stable”.

Tested on: Plasma
Experiment: Drug level in C57BI/6 mouse plasma at 30 mg/kg, po
Type: ADME, organism-based
Set-up: dose 30 mg/kg, route oral
Settings: in vivo
In the case of `CCN1CCN(CCCOc2ccc(-c3cc4c(ncn4C)c(C#N)n3)cc2C(F)(F)F)CC1`, the concentration is reported as 90 nM.
`CN(C)C(=O)CN1CCC(CCOc2ccc(-c3cc4c(ncn4C)c(C#N)n3)cc2C(F)(F)F)CC1` showed a concentration of 1030 nM.
In the case of `Cc1noc(C)c1CN1CCC(CCOc2ccc(-c3cc4c(ncn4C)c(C#N)n3)cc2C(F)(F)F)CC1`, the concentration is reported as 3400 nM.

Tested on: not listed separately
Experiment: Stability in C57 mouse liver microsome
Type: ADME
Settings: microsomes
For `Cn1cnc2c(C#N)nc(-c3ccc(OCCC4CCNCC4)c(C(F)(F)F)c3)cc21`, the Stability was “Stable”.

Tested on: not listed separately
Experiment: Oral bioavailability in C57 mouse at 2 mg/kg, iv or 10 mg/kg, po
Type: ADME, organism-based
Settings: in vivo
Summary of the method: (§1)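 Pharmacokinetics in male C57 mice, Sprague Dawley rats and Cynomolgus monkeys. Dosing was 2 mg/kg iv and 10 mg/kg po, with oral vehicle gelatin/mannitol. Parameters reported are clearance, Vss, Cmax and oral bioavailability (F %).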
`CN(C)C(=O)CN1CCC(CCOc2ccc(-c3cc4c(ncn4C)c(C#N)n3)cc2C(F)(F)F)CC1` showed a bioavailability of 62%.

Biological target: T1, Cathepsin L2 (Homo sapiens, UniProt O60911)
T1 sequence (O60911 whole entry): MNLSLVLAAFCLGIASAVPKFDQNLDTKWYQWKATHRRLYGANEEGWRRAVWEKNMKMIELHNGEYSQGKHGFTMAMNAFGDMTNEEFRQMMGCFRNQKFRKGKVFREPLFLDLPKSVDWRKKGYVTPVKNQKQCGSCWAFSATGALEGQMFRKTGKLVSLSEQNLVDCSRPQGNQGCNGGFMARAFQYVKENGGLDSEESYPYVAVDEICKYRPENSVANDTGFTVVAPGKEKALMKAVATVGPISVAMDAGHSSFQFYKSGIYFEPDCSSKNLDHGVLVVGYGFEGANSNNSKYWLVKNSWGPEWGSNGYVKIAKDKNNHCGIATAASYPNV
Experiment: Inhibition of human cathepsin V
Settings: not given
In the case of `Cn1cnc2c(C#N)nc(-c3ccc(OCCC4CCNCC4)c(C(F)(F)F)c3)cc21`, the IC50 is reported as over 10 µM.
Compound `CN(C)CCCOc1ccc(-c2cc3c(ncn3C)c(C#N)n2)cc1C(F)(F)F` has an IC50 of over 10 µM.
For `CCN1CCN(CCCOc2ccc(-c3cc4c(ncn4C)c(C#N)n3)cc2C(F)(F)F)CC1`, the IC50 was over 10 µM.
`CN(C)C(=O)CN1CCC(CCOc2ccc(-c3cc4c(ncn4C)c(C#N)n3)cc2C(F)(F)F)CC1` showed an IC50 of over 10 µM.
In the case of `Cc1noc(C)c1CN1CCC(CCOc2ccc(-c3cc4c(ncn4C)c(C#N)n3)cc2C(F)(F)F)CC1`, the IC50 is reported as over 10 µM.

Tested on: not listed separately
Experiment: Cmax in Sprague-Dawley rat at 2 mg/kg, iv or 10 mg/kg, po
Type: ADME, organism-based
Settings: in vivo
Summary of the method: as §1
Compound `CN(C)C(=O)CN1CCC(CCOc2ccc(-c3cc4c(ncn4C)c(C#N)n3)cc2C(F)(F)F)CC1` has a Cmax of 13.4 ng/mL.

Tested on: not listed separately
Experiment: Drug level in C57BI/6 mouse plasma at 30 mg/kg, po after 4 hrs
Type: ADME, organism-based
Set-up: dose 30 mg/kg, route oral
Settings: not given
With `CN(C)CCCOc1ccc(-c2cc3c(ncn3C)c(C#N)n2)cc1C(F)(F)F` the concentration at 4 h was 94 nM.

Tested on: not listed separately
Experiment: Clearance in C57 mouse at 2 mg/kg, iv or 10 mg/kg, po
Type: ADME, organism-based
Settings: in vivo
Summary of the method: as §1
Compound `CN(C)C(=O)CN1CCC(CCOc2ccc(-c3cc4c(ncn4C)c(C#N)n3)cc2C(F)(F)F)CC1` has a clearance of 79.4 mL/min/kg.

Tested on: Liver microsomes
Experiment: Stability in human liver microsome
Type: ADME
Settings: not given
For `Cn1cnc2c(C#N)nc(-c3ccc(OCCC4CCNCC4)c(C(F)(F)F)c3)cc21`, the Stability was “Stable”.

Tested on: not listed separately
Experiment: Cmax in C57 mouse at 2 mg/kg, iv or 10 mg/kg, po
Type: ADME, organism-based
Settings: in vivo
Summary of the method: as §1
Work on `CN(C)C(=O)CN1CCC(CCOc2ccc(-c3cc4c(ncn4C)c(C#N)n3)cc2C(F)(F)F)CC1` yielded a Cmax of 296 ng/mL.

Biological target: T2, Cathepsin K (Homo sapiens, UniProt P43235)
T2 sequence (P43235 whole entry): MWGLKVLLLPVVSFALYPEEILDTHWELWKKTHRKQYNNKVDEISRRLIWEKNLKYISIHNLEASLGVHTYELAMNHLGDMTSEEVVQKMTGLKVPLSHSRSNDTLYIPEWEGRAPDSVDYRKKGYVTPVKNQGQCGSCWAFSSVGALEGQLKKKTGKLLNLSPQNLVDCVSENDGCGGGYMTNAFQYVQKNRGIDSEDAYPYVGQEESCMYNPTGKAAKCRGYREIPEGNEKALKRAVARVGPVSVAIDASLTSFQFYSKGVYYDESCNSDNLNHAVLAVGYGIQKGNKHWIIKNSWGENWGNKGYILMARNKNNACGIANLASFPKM
Experiment: Inhibition of human cathepsin K
Settings: not given
In the case of `CN(C)C(=O)CN1CCC(CCOc2ccc(-c3cc4c(ncn4C)c(C#N)n3)cc2C(F)(F)F)CC1`, the IC50 is reported as 407 nM.
Compound `Cc1noc(C)c1CN1CCC(CCOc2ccc(-c3cc4c(ncn4C)c(C#N)n3)cc2C(F)(F)F)CC1` has an IC50 of 288 nM.

Biological target: Procathepsin L (Homo sapiens, UniProt P07711)
Sequence (P07711 whole entry): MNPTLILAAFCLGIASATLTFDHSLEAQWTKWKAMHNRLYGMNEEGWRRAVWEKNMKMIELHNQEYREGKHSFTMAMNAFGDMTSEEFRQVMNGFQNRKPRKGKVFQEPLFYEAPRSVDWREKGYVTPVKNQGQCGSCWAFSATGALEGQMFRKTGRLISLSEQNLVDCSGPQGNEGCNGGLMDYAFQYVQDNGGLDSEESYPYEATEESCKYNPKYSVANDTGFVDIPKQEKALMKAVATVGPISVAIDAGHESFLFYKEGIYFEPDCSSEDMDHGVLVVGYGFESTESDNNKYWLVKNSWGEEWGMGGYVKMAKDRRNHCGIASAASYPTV
Experiment: Inhibition of human cathepsin L
Settings: not given
`Cn1cnc2c(C#N)nc(-c3ccc(OCCC4CCNCC4)c(C(F)(F)F)c3)cc21` showed an IC50 of over 10 µM.
With `CN(C)CCCOc1ccc(-c2cc3c(ncn3C)c(C#N)n2)cc1C(F)(F)F` the IC50 was over 10 µM.
`CCN1CCN(CCCOc2ccc(-c3cc4c(ncn4C)c(C#N)n3)cc2C(F)(F)F)CC1` showed an IC50 of over 10 µM.
`CN(C)C(=O)CN1CCC(CCOc2ccc(-c3cc4c(ncn4C)c(C#N)n3)cc2C(F)(F)F)CC1` showed an IC50 of over 10 µM.
In the case of `Cc1noc(C)c1CN1CCC(CCOc2ccc(-c3cc4c(ncn4C)c(C#N)n3)cc2C(F)(F)F)CC1`, the IC50 is reported as over 10 µM.

Tested on: Spleen
Experiment: Drug level in C57BI/6 mouse spleen at 30 mg/kg, po
Type: ADME, organism-based
Set-up: dose 30 mg/kg, route oral
Settings: in vivo, read-out: Drug uptake
`CCN1CCN(CCCOc2ccc(-c3cc4c(ncn4C)c(C#N)n3)cc2C(F)(F)F)CC1` showed a concentration of 4.57 µM.
In the case of `CN(C)C(=O)CN1CCC(CCOc2ccc(-c3cc4c(ncn4C)c(C#N)n3)cc2C(F)(F)F)CC1`, the concentration is reported as 11.7 µM.
`Cc1noc(C)c1CN1CCC(CCOc2ccc(-c3cc4c(ncn4C)c(C#N)n3)cc2C(F)(F)F)CC1` gave a concentration of 19.6 µM.

Tested on: not listed separately
Experiment: Oral bioavailability in Sprague-Dawley rat at 2 mg/kg, iv or 10 mg/kg, po
Type: ADME, organism-based
Settings: in vivo
Summary of the method: as §1
For `CN(C)C(=O)CN1CCC(CCOc2ccc(-c3cc4c(ncn4C)c(C#N)n3)cc2C(F)(F)F)CC1`, the bioavailability was 8.93%.

Biological target: T3, Cathepsin S (Homo sapiens, UniProt P25774)
T3 sequence (P25774 whole entry): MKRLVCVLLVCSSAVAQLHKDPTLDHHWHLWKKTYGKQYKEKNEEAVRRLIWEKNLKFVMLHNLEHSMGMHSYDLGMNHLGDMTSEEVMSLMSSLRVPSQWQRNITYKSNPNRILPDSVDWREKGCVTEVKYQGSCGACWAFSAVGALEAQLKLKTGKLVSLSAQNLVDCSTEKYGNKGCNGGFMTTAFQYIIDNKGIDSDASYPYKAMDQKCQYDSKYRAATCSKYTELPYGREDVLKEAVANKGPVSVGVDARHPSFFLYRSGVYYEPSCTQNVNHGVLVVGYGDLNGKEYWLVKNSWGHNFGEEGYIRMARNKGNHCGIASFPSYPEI
Experiment: Inhibition of cathepsin S in human JY cells assessed as accumulation of lip10 by Western blot analysis
Type: cell-based
Settings: not given
In the case of `CN(C)C(=O)CN1CCC(CCOc2ccc(-c3cc4c(ncn4C)c(C#N)n3)cc2C(F)(F)F)CC1`, the IC50 is reported as 22 nM.
For `Cc1noc(C)c1CN1CCC(CCOc2ccc(-c3cc4c(ncn4C)c(C#N)n3)cc2C(F)(F)F)CC1`, the IC50 was 12 nM.

Tested on: not listed separately
Experiment: Clearance in Sprague-Dawley rat at 2 mg/kg, iv or 10 mg/kg, po
Type: ADME, organism-based
Settings: in vivo
Summary of the method: as §1
`CN(C)C(=O)CN1CCC(CCOc2ccc(-c3cc4c(ncn4C)c(C#N)n3)cc2C(F)(F)F)CC1` showed a clearance of 93.5 mL/min/kg.

Biological target: Cathepsin B (Homo sapiens, UniProt P07858)
Experiment: Inhibition of human cathepsin B
Settings: not given
With `Cn1cnc2c(C#N)nc(-c3ccc(OCCC4CCNCC4)c(C(F)(F)F)c3)cc21` the IC50 was over 10 µM.
With `CN(C)CCCOc1ccc(-c2cc3c(ncn3C)c(C#N)n2)cc1C(F)(F)F` the IC50 was over 10 µM.
`CCN1CCN(CCCOc2ccc(-c3cc4c(ncn4C)c(C#N)n3)cc2C(F)(F)F)CC1` showed an IC50 of over 10 µM.
`CN(C)C(=O)CN1CCC(CCOc2ccc(-c3cc4c(ncn4C)c(C#N)n3)cc2C(F)(F)F)CC1` gave an IC50 of over 10 µM.
`Cc1noc(C)c1CN1CCC(CCOc2ccc(-c3cc4c(ncn4C)c(C#N)n3)cc2C(F)(F)F)CC1` showed an IC50 of over 10 µM.

Tested on: not listed separately
Experiment: Volume of distribution at steady state in C57 mouse at 2 mg/kg, iv or 10 mg/kg, po
Type: ADME, organism-based
Settings: in vivo, read-out: Vdss
Summary of the method: as §1
With `CN(C)C(=O)CN1CCC(CCOc2ccc(-c3cc4c(ncn4C)c(C#N)n3)cc2C(F)(F)F)CC1` the Vd was 6.17 L/kg.

Tested on: not listed separately
Experiment: Ratio of drug level in spleen to plasma in C57BI/6 mouse at 30 mg/kg, po
Type: ADME, organism-based
Set-up: dose 30 mg/kg, route oral
Settings: not given
Summary of the method: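 HCl salt given by oral gavage at 30 mg/kg in 0.5% gelatin, 5% mannitol in water to C57Bl/6 mice of 18–25 g. Blood and spleen collected 2 h after dosing and total compound level measured in each. Ratio taken as total spleen over total plasma concentration.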
`CCN1CCN(CCCOc2ccc(-c3cc4c(ncn4C)c(C#N)n3)cc2C(F)(F)F)CC1` gave a Kp of 51.
`CN(C)C(=O)CN1CCC(CCOc2ccc(-c3cc4c(ncn4C)c(C#N)n3)cc2C(F)(F)F)CC1` gave a Kp of 11.4.
`Cc1noc(C)c1CN1CCC(CCOc2ccc(-c3cc4c(ncn4C)c(C#N)n3)cc2C(F)(F)F)CC1` showed a Kp of 5.8.

Tested on: not listed separately
Experiment: Drug level in C57BI/6 mouse spleen at 30 mg/kg, po after 4 hrs
Type: ADME, organism-based
Set-up: dose 30 mg/kg, route oral
Settings: read-out: Drug uptake
`CN(C)CCCOc1ccc(-c2cc3c(ncn3C)c(C#N)n2)cc1C(F)(F)F` showed a concentration at 4 h of 2430 nM.

Tested on: not listed separately
Experiment: Volume of distribution at steady state in Sprague-Dawley rat at 2 mg/kg, iv or 10 mg/kg, po
Type: ADME, organism-based
Settings: in vivo, read-out: Vdss
Summary of the method: as §1
In the case of `CN(C)C(=O)CN1CCC(CCOc2ccc(-c3cc4c(ncn4C)c(C#N)n3)cc2C(F)(F)F)CC1`, the Vd is reported as 9.8 L/kg.

Tested on: not listed separately
Experiment: Dissociation constant, pKa of the compound
Type: physicochemical
Settings: not given
With `CN(C)C(=O)CN1CCC(CCOc2ccc(-c3cc4c(ncn4C)c(C#N)n3)cc2C(F)(F)F)CC1` the pKa was 7.5.
`Cc1noc(C)c1CN1CCC(CCOc2ccc(-c3cc4c(ncn4C)c(C#N)n3)cc2C(F)(F)F)CC1` gave a pKa of 7.9.

Biological target: T3, Cathepsin S
Experiment: Inhibition of human cathepsin S
Settings: not given
Compound `Cc1noc(C)c1CN1CCC(CCOc2ccc(-c3cc4c(ncn4C)c(C#N)n3)cc2C(F)(F)F)CC1` has an IC50 of 3.3 nM.
